In assay [1] the test system is RAW264.7. Kind of assay: Antiproliferative activity against LPS-induced mouse RAW264.7 cells assessed as number of cells at 1 uM after 48 hrs. The format is functional. In short, it runs like this:
(§1)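 RAW264.7 mouse macrophages were seeded at 500 cells/well and held 24 h at 37°C in 5% CO2. Compound was added (n=4 wells), then LPS solution (1 ug/ml) 1 h later, followed by 48 h incubation. Cell number was read as ATP luminescence (CellTiter-Glo), which is linear with cell count. Values are four-well means, […].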

Assay [2] concerns RAW264.7. Kind of assay: Antiproliferative activity against LPS-induced mouse RAW264.7 cells assessed as number of cells at 10 uM after 48 hrs. The format is functional. In short, it runs like this:
as §1

Assay [3] relates to RAW264.7. Nature of the assay: Antiproliferative activity against LPS-induced mouse RAW264.7 cells assessed as number of cells at 0.1 uM after 48 hrs. The format is functional. The gist of the method:
as §1

In assay [4] the test system is RAW264.7. Nature of the assay: Effect on iPGJ2 level in LPS-induced mouse RAW264.7 cells at 10 uM by ELISA. The format is functional. The gist of the method: (§2)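 RAW cells were seeded at 20,000/well and cultured 20 h at 37°C in 5% CO2, then washed and placed in serum-free RPMI. Compounds were added in DMSO at 1 or 10 uM final (N=3). LPS solution (1 ug/ml) was added 30 min later, with a further 2 h incubation. Centrifuged media were assayed by enzyme immunoassay for immunoreactive PGE and PGJ2 (pg/ml); the ratio is iPGJ/iPGE.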

For assay [5], the system named is RAW264.7. Kind of assay: Effect on iPGE2 level in LPS-induced mouse RAW264.7 cells at 10 uM by ELISA. The format is functional. The gist of the method: as §2
For assay [6], the system named is RAW264.7. Kind of assay: Effect on iPGE2 level in LPS-induced mouse RAW264.7 cells at 1 uM by ELISA. In kind it is functional. In short, it runs like this:
as §2
(An ELISA detects its analyte on a solid surface through an enzyme-linked reagent.)

For assay [7], the system named is RAW264.7. Kind of assay: Ratio of iPGJ2 to iPGE in LPS-induced mouse RAW264.7 cells at 10 uM by ELISA. In kind it is functional. In short, it runs like this: as §2
In assay [8] the test system is RAW264.7. Kind of assay: Effect on iPGJ2 level in LPS-induced mouse RAW264.7 cells at 1 uM by ELISA. The format is functional. In short, it runs like this:
as §2

Assay [9] relates to RAW264.7. Kind of assay: Ratio of iPGJ2 to iPGE in LPS-induced mouse RAW264.7 cells at 1 uM by ELISA. In kind it is functional. The gist of the method: as §2
In assay [10] the test system is Mus musculus. Kind of assay: Reduction of phorbol ester-induced ear edema in CD1 mouse assessed as ear thickness. The format is functional, organism-based.
Assay [11] concerns Mus musculus. Kind of assay: Reduction of phorbol ester-induced ear edema in CD1 mouse assessed as ear thickness at 200 ug/ear. In kind it is functional. Details: scale not given: the % may be the effect or the level left. The gist of the method: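 Male CD-1 mice (34–40 g), topically dosed at 200 ug/ear in 10 ul acetone on the ipsilateral ear, with acetone alone on the contralateral ear. Phorbol ester was the edema inducer. Ear thickness was read by digital micrometer and expressed as the ipsilateral minus contralateral difference in microns. N = 8; paired t-test against vehicle.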

Calls of active or inactive are those of the source. The calls are words filed in the database; no cut-off is given here.

As for `CCCCC/C=C\C/C=C\CCCCCCCC(=O)N[C@@H](C)C(=O)O`, the Cell number is recorded as 4233 in assay [1] and 621 in assay [2]. Moreover, the Activity in [3] is listed as 3955.
As for `CCCCC/C=C\C/C=C\C/C=C\C/C=C\CCCCCC(=O)N[C@@H](C)C(=O)O`, the Cell number in assay [1] came out at 4415; in assay [2] it was 618. For the same molecule, the Activity in assay [3] was found to be 4668.
`CCCCC/C=C\C/C=C\C/C=C\CCCCCCC(=O)N[C@@H](C)C(=O)O`: the Cell number was found to be 4680 in assay [1] and 637 in assay [2]. In addition, the Activity in [3] was 4326.
For the molecule `CCCCC/C=C\C/C=C\C/C=C\C/C=C\CCCC(=O)N[C@@H](C)C(=O)O`, the Activity was determined as 41059 pg/mL in assay [4]; 652 pg/mL in assay [5]; 241 pg/mL in assay [6]; 2345 pg/mL in assay [8]; 4781 in [3]. Besides, the Cell number in [1] came to 4735; in assay [2], 2110. Besides, the values for the Ratio in [7] and in assay [9] were 62 and 9, respectively.
Turning to `CCCCCCCCCCCCCCCC(=O)N[C@@H](C)C(=O)O`, the Cell number in [1] is recorded as 4670; in [2], 432. Also, the Activity amounted to 232 pg/mL in [5], 251 pg/mL in assay [6], 261 pg/mL in assay [8] and 4541 in [3]. Further, the Ratio in [7] turned out to be 17; in assay [9], 1.
In the case of `O=C1CCN(c2ccccc2)N1`, in [10], the outcome was inactive.
Turning to `COc1ccc2cc([C@H](C)C(=O)O)ccc2c1` [NAPROXEN], the Activity turned out to be 70 pg/mL in assay [4] and 75 pg/mL in assay [5]. Further, the Ratio in assay [7] was determined as 1.
Regarding `CCCCC/C=C\C/C=C\C/C=C\C/C=C\CCCC(=O)N[C@H](C)C(=O)O`, the Activity came to 28224 pg/mL in assay [4], 269 pg/mL in [5], 124 pg/mL in assay [6] and 1496 pg/mL in [8]. In addition, the Ratio in assay [7] is given as 104; in assay [9] it was 12.
As to `CCCCC/C=C\C/C=C\C/C=C\CCCCCCC(=O)NCC(=O)O`, the Cell number in assay [1] amounted to 5563; in assay [2] it was 647. The Activity in [3] is on record as 5486.
As for `CCCCC/C=C\C/C=C\C/C=C\CCCCC(=O)NCC(=O)O`, the Activity in assay [4] worked out at 80205 pg/mL; in assay [5] it was 289 pg/mL; in assay [6], 127 pg/mL; in [8], 5040 pg/mL; in assay [3], 5435. The figures for the Cell number in assay [1] and in [2] were 5700 and 6602, respectively. Besides, the Ratio in [7] amounted to 277; in assay [9], 39.
For the molecule `CCCCC/C=C\C/C=C\C/C=C\CCCCC(=O)N[C@@H](C)C(=O)O`, the Cell number is reported as 4557 in assay [1] and 2696 in [2]. Moreover, the Activity in assay [3] is recorded as 4247.
For `CCCCC/C=C\C/C=C\CCCCCCCCCC(=O)N[C@@H](C)C(=O)O`, the Cell number in assay [1] amounted to 4397; in assay [2] it was 605. Besides, the Activity in assay [3] is 3641.
As to `CCCCC/C=C\C/C=C\CCCCCCCC(=O)NCC(=O)O` [LINOLEOYL GLYCINE], the Cell number in assay [1] worked out at 4595; in assay [2], 713. In addition, the Activity in assay [3] is reported as 5979.
`CCCCC/C=C\C/C=C\C/C=C\C/C=C\CCCC(=O)NCC(=O)O` [ARACHIDONOYL GLYCINE]: the Activity in [4] stood at 97830 pg/mL; in assay [5], 425 pg/mL; in assay [6], 273 pg/mL; in [8] it was 40407 pg/mL; in assay [3], 5630; in assay [11], 40%. In addition, the Cell number was 6156 in assay [1] and 591 in [2]. The values for the Ratio in assay [7] and in [9] were 229 and 147, respectively.
Consider `CCCCCCCCCCCCCCCC(=O)NCC(=O)O` [PALMITOYL GLYCINE], for which the Activity stood at 401 pg/mL in assay [4]; 128 pg/mL in [5]; 103 pg/mL in [6]; 219 pg/mL in assay [8]; 5120 in [3]. Further, the figures for the Cell number in [1] and in assay [2] were 5524 and 5108, respectively. For the same molecule, the values for the Ratio in assay [7] and in assay [9] were 3 and 2, respectively.
Turning to `CCCCCCCC/C=C\CCCCCCCC(=O)N[C@@H](C)C(=O)O`, the Cell number in assay [1] turned out to be 4533; in assay [2] it was 422. For the same molecule, in assay [3], the Activity came out at 3637.
For `CCCCC/C=C\C/C=C\CCCCCCCCCC(=O)NCC(=O)O`, the Cell number in [1] came out at 5738; in [2], 609. In addition, the Activity in [3] came out at 2945.
For the molecule `CCCCC/C=C\C/C=C\C/C=C\C/C=C\CCCCCC(=O)NCC(=O)O`, the Cell number in assay [1] is 5310; in assay [2] it was 3574. The Activity in [3] is listed as 5131.
Turning to `CCCCCCCCCCCCCCCCCC(=O)NCC(=O)O`, the Activity stood at 159 pg/mL in assay [4], 126 pg/mL in assay [5], 121 pg/mL in assay [6] and 201 pg/mL in [8]. Further, the Ratio in assay [7] and in [9] was 1 in each case.
Take `CCCCCCCCCCCCCCCC(=O)N[C@H](C)C(=O)O`: the Activity in [4] amounted to 3079 pg/mL; in assay [5] it was 319 pg/mL; in assay [6], 256 pg/mL; in [8] it was 281 pg/mL. Further, the Ratio was 9 in assay [7] and 1 in [9].
Turning to `CCCCCCCC/C=C\CCCCCCCC(=O)NCC(=O)O` [OLEOYL GLYCINE], the Cell number in assay [1] amounted to 5557; in assay [2], 425. Moreover, in assay [3], the Activity worked out at 5172.

The record behind these values is ChEMBL document CHEMBL1143036, “Potential anti-inflammatory actions of the elmiric (lipoamino) acids” (2007).
